From ChEMBL document CHEMBL3813670, “Unique Polybrominated Hydrocarbons from the Australian Endemic Red Alga Ptilonia australasica” (J Nat Prod, 2016) come the findings set out here.

Calls of active or inactive are those of the source. The calls are words filed in the database; no cut-off is given here.

Test [1] can be described thus: Cell cycle arrest in human PC3 cells assessed as accumulation at G2/M phase at 4 uM after 24 hrs by propidium iodide staining based flow cytometry (reference value: 22.2 +/- 0.4%). The settings on record: PC-3. It is filed as functional. The procedure, abridged:
(§1)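 PC3 cells exposed to compound at various concentrations for 24 h, then harvested, rinsed in ice-cold PBS and fixed in 70% alcohol at −20 °C for 16 h. After a second cold PBS wash, cells were held 20 min at room temperature in 1 mL containing 0.1% Triton X-100, 0.2 mg RNase A and 2 μL PI (1 mg/mL). DNA content was read by flow cytometry.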
(In general: In flow cytometry, cells or beads pass a laser one at a time.)

The nature of test [2]: Cell cycle arrest in human PC3 cells assessed as accumulation at S phase at 4 uM after 24 hrs by propidium iodide staining based flow cytometry (reference value: 15.3 +/- 3.1%). It is filed as functional. The settings on record: PC-3. The procedure, abridged:
as §1

A short description of test [3]: Cell cycle arrest in human PC3 cells assessed as accumulation at G0/G1 phase at 1.3 uM after 24 hrs by propidium iodide staining based flow cytometry (reference value: 62.5 +/- […]%). The class given is functional. The settings on record: PC-3.
Test [4] is described as follows: Cell cycle arrest in human PC3 cells assessed as accumulation at G0/G1 phase at 4 uM after 24 hrs by propidium iodide staining based flow cytometry (reference value: 62.5 +/- […]%). It is filed as functional. The settings on record: PC-3.
Test [5] can be described thus: Cell cycle arrest in human PC3 cells assessed as accumulation at S phase at 1.3 uM after 24 hrs by propidium iodide staining based flow cytometry (reference value: 15.3 +/- 3.1%). It is filed as functional. Particulars: PC-3. The procedure, abridged: as §1
Test [6] in a line: Cytotoxicity against human PC3 cells assessed as growth inhibition after 72 hrs by Alamar blue assay. The class given is functional, cell-based. Particulars: PC-3, 72 h.
Test [7] in a line: Cell cycle arrest in human PC3 cells assessed as accumulation at G2/M phase at 1.3 uM after 24 hrs by propidium iodide staining based flow cytometry (reference value: 22.2 +/- 0.4%). It is filed as functional. The settings on record: PC-3. The procedure, abridged: as §1
Test [8] can be described thus: Cell cycle arrest in human PC3 cells assessed as accumulation at G0/G1 phase at 0.4 uM after 24 hrs by propidium iodide staining based flow cytometry (reference value: 55.6 to 62.5%). It is filed as functional. Particulars: PC-3. The procedure, abridged: as §1
The nature of test [9]: Cell cycle arrest in human PC3 cells assessed as accumulation at G2/M phase at 0.4 uM after 24 hrs by propidium iodide staining based flow cytometry (reference value: 18.7 to 22.2%). Particulars: PC-3. It is filed as functional. The procedure, abridged: as §1
The nature of test [10]: Cell cycle arrest in human PC3 cells assessed as accumulation at S phase at 0.4 uM after 24 hrs by propidium iodide staining based flow cytometry (reference value: 15.3 to 25.8%). The class given is functional. Particulars: PC-3. The procedure, abridged:
as §1

For the next test, the system named is PC-3. Briefly: Cytotoxicity against human PC3 cells assessed as growth inhibition at 80 uM after 72 hrs by Alamar blue assay. The class given is functional, cell-based. For orientation: Resazurin is reduced to fluorescent resorufin, in cell work by metabolically active cells.
Test [11] can be described thus: Cell cycle arrest in human PC3 cells assessed as accumulation at S phase at 0.13 uM after 24 hrs by propidium iodide staining based flow cytometry (reference value: 25.8 +/- 0.7%). The class given is functional. The settings on record: PC-3. The procedure, abridged:
as §1

A short description of test [12]: Cell cycle arrest in human PC3 cells assessed as accumulation at G2/M phase at 0.13 uM after 24 hrs by propidium iodide staining based flow cytometry (reference value: 18.7 +/- 0.7%). Particulars: PC-3. The class given is functional. The procedure, abridged: as §1
A short description of test [13]: Cell cycle arrest in human PC3 cells assessed as accumulation at G0/G1 phase at 0.04 uM after 24 hrs by propidium iodide staining based flow cytometry (reference value: 55.6 +/- 1.4%). The settings on record: PC-3. The class given is functional. The procedure, abridged: as §1
Test [14] can be described thus: Cell cycle arrest in human PC3 cells assessed as accumulation at G0/G1 phase at 0.13 uM after 24 hrs by propidium iodide staining based flow cytometry (reference value: 55.6 +/- 1.4%). It is filed as functional. The settings on record: PC-3. The procedure, abridged:
as §1

Test [15] in a line: Cell cycle arrest in human PC3 cells assessed as accumulation at S phase at 0.04 uM after 24 hrs by propidium iodide staining based flow cytometry (reference value: 25.8 +/- 0.7%). The class given is functional. Particulars: PC-3. The procedure, abridged: as §1
Test [16] can be described thus: Cell cycle arrest in human PC3 cells assessed as accumulation at G2/M phase at 0.04 uM after 24 hrs by propidium iodide staining based flow cytometry (reference value: 18.7 +/- 0.7%). It is filed as functional. The settings on record: PC-3. The procedure, abridged: as §1

The IC50 is the point on the concentration scale where inhibition reaches its midpoint.

`Cc1oc(C(Br)=C(Br)Br)cc(=O)c1O`: the Activity in [1] amounted to 2.9%; in test [2], 23.8%; in [3] it was 72.7%; in test [4] it was 73.3%; in test [5], 21.5%; in test [7] it was 5.8%. The Activity in [8] was 63.7%; in test [9], 18.1%; in test [10], 18.2%. In [6], the IC50 is 10000 nM.

Turning to `CC(=O)O[C@H]1C(=O)[C@@]2(C)[C@H]([C@H](OC(=O)c3ccccc3)[C@]3(O)C[C@H](OC(=O)[C@H](O)[C@@H](NC(=O)c4ccccc4)c4ccccc4)C(C)=C1C3(C)C)[C@]1(OC(C)=O)CO[C@@H]1C[C@@H]2O` [PACLITAXEL], the IC50 in test [6] is 2 nM.

Turning to `CC(=O)O[C@@H](C(Br)=C(Br)Br)C(Br)Br`, the inhibition entry in the test on PC-3 was “inactive”.

`CC[C@@]1(O)C(Br)=C(Br)C(=O)C1=C(Br)Br`: the Activity in test [11] came to 13.8%; in test [12], 11.2%; in [13], 63.3%; in test [14], 75%; in test [15] it was 18.1%; in [16], 13.6%. The Activity turned out to be 88.4% in [8], 0.1% in [9] and 11.5% in [10]. In addition, the IC50 in [6] is 440 nM.
